≈ marks a conversion by molar mass, not a printed value.
How the values were obtained:
Format in all cases: functional
Aspergillus fumigatus = assay: Antifungal activity against Aspergillus fumigatus by disc diffusion method
Outline: (§1)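 Fungi were screened first by disc diffusion on corn meal agar, with M-3 broth susceptibility test medium. MIC was then determined by broth dilution.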

Cryptococcus neoformans = assay: Antifungal activity against Cryptococcus neoformans by disc diffusion method; outline: as §1
Mucor = assay: Antifungal activity against Mucor sp. by disc diffusion method; outline: as §1
Talaromyces marneffei = assay: Antifungal activity against Penicillium marneffei by disc diffusion method; outline: as §1
Candida albicans = assay: Antifungal activity against Candida albicans by disc diffusion method; outline: as §1
Streptococcus = assay: Antibacterial activity against Streptococcus group D after 18 to 24 hrs by disc diffusion method
Outline: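 Kirby-Bauer disc diffusion: sterile 6 mm filter-paper discs impregnated with compound at 1.5, 1.1, 0.57, 0.28, 0.14 and 0.07 per mL. Discs showing zones were followed by broth dilution: doubling dilutions in 50% DMSO–H2O, inoculum to 0.5 McFarland, 37 °C for 18–24 h. MIC was the lowest dilution preventing visible turbidity. The initial solution (12.5% DMSO) was not scored.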

Compound	MIC (Aspergillus fumigatus) [µM]	MIC (Cryptococcus neoformans) [µM]	MIC (Mucor) [µM]	MIC (Talaromyces marneffei) [µM]	MIC (Candida albicans) [µM]	MIC (Streptococcus) [µM]
Nc1cccc2c1ncn2[C@@H]1O[C@H](CSCCC(=O)O)[C@@H](O)[C@H]1O	0.75 (≈ 0.265 µg/mL)	0.75 (≈ 0.265 µg/mL)	0.75 (≈ 0.265 µg/mL)	0.75 (≈ 0.265 µg/mL)	0.75 (≈ 0.265 µg/mL)	0.38 (≈ 0.134 µg/mL)
C=CCSC[C@H]1O[C@@H](n2c(CC)nc3c([N+](=O)[O-])cccc32)[C@H](O)[C@@H]1O	2 (≈ 0.759 µg/mL)	2 (≈ 0.759 µg/mL)	2 (≈ 0.759 µg/mL)	2 (≈ 0.759 µg/mL)	2 (≈ 0.759 µg/mL)	–
C=CCSC[C@H]1O[C@@H](n2cnc3c([N+](=O)[O-])cccc32)[C@H](O)[C@@H]1O	0.38 (≈ 0.134 µg/mL)	0.38 (≈ 0.134 µg/mL)	0.38 (≈ 0.134 µg/mL)	0.38 (≈ 0.134 µg/mL)	0.38 (≈ 0.134 µg/mL)	1.25 (≈ 0.439 µg/mL)
Nc1ncnc2c1ncn2[C@@H]1O[C@H](CSCCC(=O)O)[C@@H](O)[C@H]1O	1.5 (≈ 0.533 µg/mL)	1.5 (≈ 0.533 µg/mL)	1.5 (≈ 0.533 µg/mL)	1.5 (≈ 0.533 µg/mL)	1.5 (≈ 0.533 µg/mL)	0.755 (≈ 0.268 µg/mL)
CCOC(=O)CCSC[C@H]1O[C@@H](n2cnc3c(N)cccc32)[C@H](O)[C@@H]1O	0.38 (≈ 0.145 µg/mL)	0.38 (≈ 0.145 µg/mL)	0.38 (≈ 0.145 µg/mL)	0.38 (≈ 0.145 µg/mL)	0.38 (≈ 0.145 µg/mL)	0.19 (≈ 0.0725 µg/mL)
OC(Cn1cncn1)(Cn1cncn1)c1ccc(F)cc1F [FLUCONAZOLE]	0.52 (≈ 0.159 µg/mL)	0.52 (≈ 0.159 µg/mL)	0.52 (≈ 0.159 µg/mL)	0.52 (≈ 0.159 µg/mL)	0.52 (≈ 0.159 µg/mL)	–
Clc1ccc(COC(Cn2ccnc2)c2ccc(Cl)cc2Cl)c(Cl)c1 (stereo not given) [MICONAZOLE]	0.77 (≈ 0.32 µg/mL)	0.77 (≈ 0.32 µg/mL)	0.77 (≈ 0.32 µg/mL)	0.77 (≈ 0.32 µg/mL)	0.77 (≈ 0.32 µg/mL)	–
CN[C@H](CC(C)C)C(=O)N[C@H]1C(=O)N[C@@H](CC(N)=O)C(=O)N[C@H]2C(=O)N[C@H]3C(=O)N[C@H](C(=O)N[C@H](C(=O)O)c4cc(O)cc(O)c4-c4cc3ccc4O)[C@H](O)c3ccc(c(Cl)c3)Oc3cc2cc(c3O[C@@H]2O[C@H](CO)[C@@H](O)[C@H](O)[C@H]2O[C@H]2C[C@](C)(N)[C@H](O)[C@H](C)O2)Oc2ccc(cc2Cl)[C@H]1O [VANCOMYCIN]	–	–	–	–	–	0.78 (≈ 1.13 µg/mL)

Source: ChEMBL document CHEMBL1140527, “Synthesis and antimicrobial activity of some novel nucleoside analogues of adenosine and 1,3-dideazaadenosine” (2007)
